Laboratory results: paper PMC5532717 (ACS Central Science, 2017)

Assays:
Format in all cases: biochemical
sucrase-isomaltase (SIS) = sucrase-isomaltase (SIS) (Mus musculus, UniProt B5THE3); test: Competitive ABPP against probe 13 in mouse gastrointestinal lysate; details: mouse intestine lysate, 1 h at 37 °C
In short: (§1)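 Mixed mouse duodenum, jejunum and ileum homogenates were made in 25 mM potassium phosphate pH 6.5 with protease inhibitors (40 μg protein). Held 5 min on ice in McIlvaine buffer pH 4 or 7. Incubated 1 h at 37 °C with test compound (final 150 to 0.005 μM, plus 0), then probe 13 for 30 min at 37 °C. Boiled in Laemmli buffer, 10% SDS–PAGE, Cy5 fluorescence scan.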

GBA3 = target: T1, GBA3 (Homo sapiens, UniProt Q9H227); test: Competitive ABPP against β-glucosidase probe 14, GBA3+ HEK293T lysate; details: 5 from 30 to 0 μM, 1 h at 37 °C, pH 6.0
T1 sequence (Q9H227 1-469): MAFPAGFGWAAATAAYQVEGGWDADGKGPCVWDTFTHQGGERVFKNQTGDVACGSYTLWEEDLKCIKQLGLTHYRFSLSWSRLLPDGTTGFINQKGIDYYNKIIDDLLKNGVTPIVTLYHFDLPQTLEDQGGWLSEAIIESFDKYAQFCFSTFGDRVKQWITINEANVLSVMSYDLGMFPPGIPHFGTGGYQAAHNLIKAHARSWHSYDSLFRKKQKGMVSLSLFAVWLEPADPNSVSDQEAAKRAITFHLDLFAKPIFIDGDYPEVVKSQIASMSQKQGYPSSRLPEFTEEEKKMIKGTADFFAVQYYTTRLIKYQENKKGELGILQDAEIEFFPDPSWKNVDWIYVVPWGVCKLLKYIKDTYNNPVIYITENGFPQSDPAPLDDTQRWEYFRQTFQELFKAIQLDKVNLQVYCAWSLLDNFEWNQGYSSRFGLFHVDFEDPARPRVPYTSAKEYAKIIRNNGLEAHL

[1] = test system: maltase-glycoamylase (MGAM); test: Competitive ABPP against probe 13 in mouse gastrointestinal lysate; details: mouse intestine lysate, 1 h at 37 °C
In short: as §1

human α-glucosidase GAA = human α-glucosidase GAA (Homo sapiens, UniProt P10253); test: In vitro apparent IC50, recombinant GAA
In short: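 The enzyme source was GBA2-overexpressing HEK293T lysate or recombinant human GAA. It was preincubated 30 min at 37 °C with a range of test compound concentrations, then transferred into 4-MU glucoside substrate mixture to measure residual activity. Quenched with 1 M NaOH–glycine pH 10.3; 4-MU fluorescence at λex 366/λem 445 nm. Apparent IC50 is the mean of three technical replicates.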

GANAB = target: T2, GANAB (Homo sapiens, UniProt Q14697); test: Competitive ABPP against probe 13 in fibroblast lysates, pH 7; details: pH 7, preincubation 15, 30 or 60 min
T2 sequence (Q14697 29-944): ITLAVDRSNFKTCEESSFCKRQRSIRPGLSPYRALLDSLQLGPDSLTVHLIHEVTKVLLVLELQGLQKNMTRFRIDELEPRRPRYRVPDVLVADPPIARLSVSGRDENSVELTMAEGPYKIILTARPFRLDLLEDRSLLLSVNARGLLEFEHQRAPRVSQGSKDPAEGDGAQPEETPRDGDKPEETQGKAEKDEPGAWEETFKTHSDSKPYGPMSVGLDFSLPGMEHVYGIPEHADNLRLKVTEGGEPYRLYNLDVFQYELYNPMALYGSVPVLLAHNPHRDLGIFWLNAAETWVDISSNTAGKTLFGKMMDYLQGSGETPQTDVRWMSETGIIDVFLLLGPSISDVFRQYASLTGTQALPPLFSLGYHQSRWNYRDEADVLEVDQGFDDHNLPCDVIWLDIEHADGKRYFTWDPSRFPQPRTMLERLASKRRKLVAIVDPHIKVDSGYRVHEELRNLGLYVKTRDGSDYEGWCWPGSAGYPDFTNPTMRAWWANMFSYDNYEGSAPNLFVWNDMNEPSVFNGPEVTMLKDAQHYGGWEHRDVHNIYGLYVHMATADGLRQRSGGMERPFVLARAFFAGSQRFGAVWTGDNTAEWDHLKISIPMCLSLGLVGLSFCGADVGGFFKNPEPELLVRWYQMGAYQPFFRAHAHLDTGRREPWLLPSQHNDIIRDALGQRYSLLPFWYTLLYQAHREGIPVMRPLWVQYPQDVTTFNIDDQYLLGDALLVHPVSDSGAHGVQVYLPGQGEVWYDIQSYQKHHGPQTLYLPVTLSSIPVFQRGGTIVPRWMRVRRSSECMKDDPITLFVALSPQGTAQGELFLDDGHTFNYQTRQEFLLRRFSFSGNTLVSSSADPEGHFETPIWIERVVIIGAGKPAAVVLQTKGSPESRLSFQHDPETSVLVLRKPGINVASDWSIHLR
T2 sequence (P14314 15-528 partner): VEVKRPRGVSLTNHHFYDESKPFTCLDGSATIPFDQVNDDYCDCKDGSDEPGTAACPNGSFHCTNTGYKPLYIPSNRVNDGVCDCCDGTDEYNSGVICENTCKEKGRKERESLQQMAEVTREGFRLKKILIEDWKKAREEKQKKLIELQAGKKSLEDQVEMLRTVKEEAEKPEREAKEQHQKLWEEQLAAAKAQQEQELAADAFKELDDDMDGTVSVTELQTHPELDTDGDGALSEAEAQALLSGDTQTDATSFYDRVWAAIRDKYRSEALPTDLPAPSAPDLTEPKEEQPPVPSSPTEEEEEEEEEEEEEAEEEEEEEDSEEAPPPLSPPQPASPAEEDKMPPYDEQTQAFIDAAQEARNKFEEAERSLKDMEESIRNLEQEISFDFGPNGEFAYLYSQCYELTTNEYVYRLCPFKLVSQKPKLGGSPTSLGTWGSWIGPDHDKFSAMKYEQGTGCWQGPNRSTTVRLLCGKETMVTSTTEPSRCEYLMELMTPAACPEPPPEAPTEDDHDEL
In short: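 Human normal dermal fibroblast homogenate (17.6 μg total protein) in 150 mM McIlvaine buffer for 5 min on ice, at pH 4 for GAA and pH 7 for GANAB. Exposed to test compound for 15, 30 or 60 min at 37 °C, then labeled with Cy5 aziridine probe 13 for 30 min at 37 °C. Denatured at 98 °C, 10% SDS–PAGE, Cy5 in-gel fluorescence scan.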

sucrase-isomaltase (SIS), sequence (B5THE3 1-1818): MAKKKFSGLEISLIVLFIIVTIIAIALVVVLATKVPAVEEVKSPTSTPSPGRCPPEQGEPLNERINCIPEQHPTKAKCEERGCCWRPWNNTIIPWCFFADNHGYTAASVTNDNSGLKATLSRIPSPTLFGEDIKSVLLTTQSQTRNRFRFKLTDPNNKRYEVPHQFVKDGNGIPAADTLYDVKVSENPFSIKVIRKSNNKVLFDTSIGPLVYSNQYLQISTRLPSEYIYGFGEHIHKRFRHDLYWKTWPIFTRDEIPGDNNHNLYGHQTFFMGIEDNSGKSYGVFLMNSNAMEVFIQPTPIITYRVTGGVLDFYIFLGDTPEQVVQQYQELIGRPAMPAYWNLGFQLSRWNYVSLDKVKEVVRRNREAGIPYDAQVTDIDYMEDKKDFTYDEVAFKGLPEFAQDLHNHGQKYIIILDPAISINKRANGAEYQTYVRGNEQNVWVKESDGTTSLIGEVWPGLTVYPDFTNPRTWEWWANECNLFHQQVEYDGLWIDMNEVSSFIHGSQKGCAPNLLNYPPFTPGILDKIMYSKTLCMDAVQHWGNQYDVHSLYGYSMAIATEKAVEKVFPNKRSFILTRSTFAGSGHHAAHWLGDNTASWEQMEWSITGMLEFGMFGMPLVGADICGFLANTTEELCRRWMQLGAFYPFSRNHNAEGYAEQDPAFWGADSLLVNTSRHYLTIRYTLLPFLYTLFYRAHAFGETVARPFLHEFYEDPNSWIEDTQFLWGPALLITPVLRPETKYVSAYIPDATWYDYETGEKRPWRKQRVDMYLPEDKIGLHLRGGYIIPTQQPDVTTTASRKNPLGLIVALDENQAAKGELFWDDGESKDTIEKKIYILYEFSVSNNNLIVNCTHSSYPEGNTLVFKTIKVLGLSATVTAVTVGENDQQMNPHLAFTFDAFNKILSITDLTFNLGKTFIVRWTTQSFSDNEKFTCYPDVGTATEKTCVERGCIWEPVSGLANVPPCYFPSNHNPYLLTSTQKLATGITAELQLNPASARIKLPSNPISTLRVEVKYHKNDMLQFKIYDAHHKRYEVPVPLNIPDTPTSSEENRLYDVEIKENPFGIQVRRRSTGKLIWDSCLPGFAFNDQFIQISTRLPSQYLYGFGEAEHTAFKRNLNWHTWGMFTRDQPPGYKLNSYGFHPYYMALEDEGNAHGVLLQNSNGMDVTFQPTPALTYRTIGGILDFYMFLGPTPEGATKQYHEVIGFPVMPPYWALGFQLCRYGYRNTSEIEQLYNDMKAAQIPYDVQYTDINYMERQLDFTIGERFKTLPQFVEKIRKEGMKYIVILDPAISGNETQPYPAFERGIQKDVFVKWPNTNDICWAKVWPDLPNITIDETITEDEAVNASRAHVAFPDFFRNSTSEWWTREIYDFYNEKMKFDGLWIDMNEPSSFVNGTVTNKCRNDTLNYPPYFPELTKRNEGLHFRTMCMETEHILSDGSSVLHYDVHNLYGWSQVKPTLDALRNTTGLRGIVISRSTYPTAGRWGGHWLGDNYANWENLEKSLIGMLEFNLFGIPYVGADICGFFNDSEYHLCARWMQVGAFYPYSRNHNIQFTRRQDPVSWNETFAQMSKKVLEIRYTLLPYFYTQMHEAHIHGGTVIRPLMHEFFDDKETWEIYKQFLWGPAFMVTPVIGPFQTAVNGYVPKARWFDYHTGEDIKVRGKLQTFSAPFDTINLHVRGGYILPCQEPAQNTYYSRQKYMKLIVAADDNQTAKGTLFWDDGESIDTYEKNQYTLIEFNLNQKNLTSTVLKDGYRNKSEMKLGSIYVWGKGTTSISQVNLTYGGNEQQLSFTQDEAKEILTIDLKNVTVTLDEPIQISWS

O=S1(=O)O[C@@H]2[C@H](O)[C@@H](O)[C@H](O)[C@@H](CO)[C@@H]2O1 [Compound 5, 1,6-epi-cyclophellitol cyclosulfate]
inhibition of probe 13 labeling of SIS (sucrase-isomaltase (SIS)): inhibited
inhibition of probe 14 labeling of GBA3 (GBA3): no inhibition
inhibition of probe 13 labeling of MGAM [1]: inhibited
IC50 (human α-glucosidase GAA): 82 ± 1 nM
inhibition of probe 13 labeling of GANAB (GANAB): time dependent inhibition
